What was measured:
[1] = Causally related adverse events, phase Ia/Ib study in patients with solid tumors; type: in vivo, human
In short: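 Expansion cohorts received nanosuspension at 100 mg once daily. The safety set was all patients given ≥1 dose, classified by the treatment actually received. Treatment was delayed or reduced for grade ≥3 or clinically significant nonhematologic toxicity.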

[2] = test system: NSCLC (post-IO); assay: Tumor response; type: in vivo, human

## Cc1cc(-c2nnc(N)nc2-c2ccc(F)cc2)cc(Cl)n1 [AZD4635]
[1]; Other Post-IO
  Causally related AE grade ≥3: Anemia: 1 (4.8) n (%)
  Causally related AE grade ≥3: Arthralgia: 0 n (%)
  Causally related AE grade ≥3: Blood creatinine increased: 0 n (%)
  Causally related AE grade ≥3: CRP increased: 0 n (%)
  Causally related AE grade ≥3: Dermatitis psoriasiform: 0 n (%)
  Causally related AE grade ≥3: Diarrhea: 0 n (%)
  Causally related AE grade ≥3: Dizziness: 0 n (%)
  Causally related AE grade ≥3: Dyspnea: 1 (4.8) n (%)
  Causally related AE grade ≥3: Fatigue: 1 (4.8) n (%)
  Causally related AE grade ≥3: Headache: 0 n (%)
  Causally related AE grade ≥3: Hyperglycemia: 0 n (%)
  Causally related AE grade ≥3: Hypertension: 0 n (%)
  Causally related AE grade ≥3: Hypophosphatemia: 0 n (%)
  Causally related AE grade ≥3: Insomnia: 0 n (%)
  Causally related AE grade ≥3: Lipase increased: 0 n (%)
  Causally related AE grade ≥3: Lymphocyte count decreased: 1 (4.8) n (%)
  Causally related AE grade ≥3: Myositis: 0 n (%)
  Causally related AE grade ≥3: Nausea: 0 n (%)
  Causally related AE grade ≥3: Neutrophil count decreased: 0 n (%)
  Causally related AE grade ≥3: Obliterative bronchiolitis: 0 n (%)
  Causally related AE grade ≥3: Rash: 0 n (%)
  Causally related AE grade ≥3: Sudden death: 0 n (%)
  Causally related AE grade ≥3: Type I diabetes mellitus: 0 n (%)
  Causally related AE grade ≥3: Vomiting: 0 n (%)
  ≥Grade 3 causally related AE: 1 (4.8) n (%)
[1]; Total
  Causally related AE grade ≥3: ALT increased: 0 n (%)
  Causally related AE grade ≥3: Abdominal pain: 2 (1.4) n (%)
  Causally related AE grade ≥3: Anemia: 4 (2.7) n (%)
  Causally related AE grade ≥3: Arthralgia: 1 (0.7) n (%)
  Causally related AE grade ≥3: Blood creatinine increased: 0 n (%)
  Causally related AE grade ≥3: CRP increased: 1 (0.7) n (%)
  Causally related AE grade ≥3: Dermatitis psoriasiform: 0 n (%)
  Causally related AE grade ≥3: Diarrhea: 1 (0.7) n (%)
  Causally related AE grade ≥3: Dizziness: 0 n (%)
  Causally related AE grade ≥3: Dyspnea: 1 (0.7) n (%)
  Causally related AE grade ≥3: Fatigue: 6 (4.1) n (%)
  Causally related AE grade ≥3: Headache: 1 (0.7) n (%)
  Causally related AE grade ≥3: Hyperglycemia: 0 n (%)
  Causally related AE grade ≥3: Hypertension: 2 (1.4) n (%)
  Causally related AE grade ≥3: Hypophosphatemia: 0 n (%)
  Causally related AE grade ≥3: Insomnia: 1 (0.7) n (%)
  Causally related AE grade ≥3: Lipase increased: 0 n (%)
  Causally related AE grade ≥3: Lymphocyte count decreased: 1 (0.7) n (%)
  Causally related AE grade ≥3: Myositis: 0 n (%)
  Causally related AE grade ≥3: Nausea: 1 (0.7) n (%)
  Causally related AE grade ≥3: Neutrophil count decreased: 0 n (%)
  Causally related AE grade ≥3: Obliterative bronchiolitis: 0 n (%)
  Causally related AE grade ≥3: Rash: 0 n (%)
  Causally related AE grade ≥3: Sudden death: 1 (0.7) n (%)
  Causally related AE grade ≥3: Type I diabetes mellitus: 0 n (%)
  Causally related AE grade ≥3: Vomiting: 2 (1.4) n (%)
  ≥Grade 3 causally related AE: 19 (12.9) n (%)
[1]; all tumor cohorts
  Treatment-related AEs of grade 3 or greater severity, patients: 12.9%
[1]; mCRPC IO-naïve
  Causally related AE grade ≥3: ALT increased: 0 n (%)
  Causally related AE grade ≥3: Abdominal pain: 1 (1.5) n (%)
  Causally related AE grade ≥3: Anemia: 3 (4.6) n (%)
  Causally related AE grade ≥3: Arthralgia: 1 (1.5) n (%)
  Causally related AE grade ≥3: Blood creatinine increased: 0 n (%)
  Causally related AE grade ≥3: CRP increased: 1 (1.5) n (%)
  Causally related AE grade ≥3: Dermatitis psoriasiform: 0 n (%)
  Causally related AE grade ≥3: Diarrhea: 0 n (%)
  Causally related AE grade ≥3: Dizziness: 0 n (%)
  Causally related AE grade ≥3: Dyspnea: 0 n (%)
  Causally related AE grade ≥3: Fatigue: 1 (1.5) n (%)
  Causally related AE grade ≥3: Headache: 1 (1.5) n (%)
  Causally related AE grade ≥3: Hyperglycemia: 0 n (%)
  Causally related AE grade ≥3: Hypertension: 0 n (%)
  Causally related AE grade ≥3: Hypophosphatemia: 0 n (%)
  Causally related AE grade ≥3: Insomnia: 1 (1.5) n (%)
  Causally related AE grade ≥3: Lipase increased: 0 n (%)
  Causally related AE grade ≥3: Lymphocyte count decreased: 0 n (%)
  Causally related AE grade ≥3: Myositis: 0 n (%)
  Causally related AE grade ≥3: Nausea: 1 (1.5) n (%)
  Causally related AE grade ≥3: Neutrophil count decreased: 0 n (%)
  Causally related AE grade ≥3: Obliterative bronchiolitis: 0 n (%)
  Causally related AE grade ≥3: Rash: 0 n (%)
  Causally related AE grade ≥3: Sudden death: 0 n (%)
  Causally related AE grade ≥3: Type I diabetes mellitus: 0 n (%)
  Causally related AE grade ≥3: Vomiting: 1 (1.5) n (%)
  ≥Grade 3 causally related AE: 9 (13.8) n (%)
[1]; monotherapy and in combination with durvalumab, all patients
  Tolerability: well tolerated
[2]; NSCLC
  Best response of SD: 5 (33.3%) n (%)
[2]; NSCLC Post-IO
  Disease control at 22 Weeks, Yes: 1 (6.7%) n (%)

Source: publication PMC9660540 (Clinical Cancer Research, 2022)
